This passage reports MIC results from ChEMBL document CHEMBL1140517, “Synthesis, antifungal and antimycobacterial activities of new bis-imidazole derivatives, and prediction of their binding to P450(14DM) by molecular docking and MM/PBSA method” (2007).

≈ marks a conversion by molar mass, not a printed value.

Type in all cases: functional
Assay [1] has as its system Nakaseomyces glabratus. Nature of the assay: Antimicrobial activity against Candida glabrata 123 after 24 hrs. The procedure, abridged: (§1)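 Broth MIC against clinical Candida isolates (C. albicans 3038 and C. glabrata 123). Compounds were taken from 4 mg/mL DMSO stock solutions (stock, not final concentration). Miconazole and amphotericin B served as reference compounds. Each MIC was determined twice in duplicate experiments and read after 24 h and 48 h of incubation.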

Assay [2] deals with Candida albicans. As to the kind of experiment: Antimicrobial activity against Candida albicans 3038 after 24 hrs. The procedure, abridged: as §1
The test system of assay [3] is Nakaseomyces glabratus. As to the kind of experiment: Antimicrobial activity against Candida glabrata 123 after 48 hrs. Summed up: as §1
Assay [4] relates to Candida albicans. As to the kind of experiment: Antimicrobial activity against Candida albicans 3038 after 48 hrs. The procedure, abridged: as §1
Assay [5] deals with Mycobacterium tuberculosis. As to the kind of experiment: Antimicrobial activity against Mycobacterium tuberculosis H37Rv after 24 hrs.
Assay [6] relates to Mycobacterium tuberculosis. Nature of the assay: Antimicrobial activity against Mycobacterium tuberculosis H37Rv assessed per disk after 24 hrs.

On to `O=C(c1ccc([N+](=O)[O-])cc1)C(Cn1ccnc1)Cn1ccnc1`, for which the MIC is 128 µg/mL (≈ 393 µM) with Nakaseomyces glabratus [1]; 128 µg/mL (≈ 393 µM) with Candida albicans [2]; more than 128 µg/mL against Nakaseomyces glabratus [3]; more than 128 µg/mL in the assay on Candida albicans [4]; 64 µg/mL (≈ 197 µM) in assay [5].
Regarding `O=C(c1ccc(-c2ccccc2)cc1)C(Cn1ccnc1)Cn1ccnc1`, the MIC was 4 µg/mL (≈ 11.2 µM) against Nakaseomyces glabratus [1]; 2 µg/mL (≈ 5.61 µM) with Candida albicans [2]; 8 µg/mL (≈ 22.4 µM) in the assay on Nakaseomyces glabratus [3]; 4 µg/mL (≈ 11.2 µM) against Candida albicans [4]; 8 µg/mL (≈ 22.4 µM) in assay [5].
Take `O=C(c1ccc(Br)s1)C(Cn1ccnc1)Cn1ccnc1`: the MIC against Nakaseomyces glabratus [1] was found to be 64 µg/mL (≈ 175 µM); against Candida albicans [2] it was 64 µg/mL (≈ 175 µM); in the assay on Nakaseomyces glabratus [3], 128 µg/mL (≈ 350 µM); against Candida albicans [4] it was 64 µg/mL (≈ 175 µM); in assay [5], 16 µg/mL (≈ 43.8 µM).
On to `O=C(c1ccc(Br)cc1)C(Cn1ccnc1)Cn1ccnc1`, for which the MIC is 32 µg/mL (≈ 89.1 µM) in the assay with Nakaseomyces glabratus [1]; 16 µg/mL (≈ 44.5 µM) against Candida albicans [2]; 64 µg/mL (≈ 178 µM) against Nakaseomyces glabratus [3]; 32 µg/mL (≈ 89.1 µM) in the assay with Candida albicans [4]; 16 µg/mL (≈ 44.5 µM) in assay [5].
For the compound `O=C(c1ccc(F)cc1)C(Cn1ccnc1)Cn1ccnc1`, the MIC was determined as 128 µg/mL (≈ 429 µM) in the assay with Nakaseomyces glabratus [1]; 64 µg/mL (≈ 215 µM) in the assay on Candida albicans [2]; 128 µg/mL (≈ 429 µM) in the assay with Nakaseomyces glabratus [3]; 128 µg/mL (≈ 429 µM) against Candida albicans [4]; 16 µg/mL (≈ 53.6 µM) in assay [5].
Turning to `Cc1ccc(C(=O)C(Cn2ccnc2)Cn2ccnc2)cc1`, the MIC in the assay on Nakaseomyces glabratus [1] is 128 µg/mL (≈ 435 µM); against Candida albicans [2] it was 64 µg/mL (≈ 217 µM); against Nakaseomyces glabratus [3], 128 µg/mL (≈ 435 µM); in the assay with Candida albicans [4], 128 µg/mL (≈ 435 µM); in assay [5], 8 µg/mL (≈ 27.2 µM).
For the compound `O=C(c1cccs1)C(Cn1ccnc1)Cn1ccnc1`, the MIC in the assay with Nakaseomyces glabratus [1] came out at 128 µg/mL (≈ 447 µM); in the assay on Candida albicans [2], 128 µg/mL (≈ 447 µM); against Nakaseomyces glabratus [3], 128 µg/mL (≈ 447 µM); against Candida albicans [4], 128 µg/mL (≈ 447 µM); in assay [5], 16 µg/mL (≈ 55.9 µM).
For the compound `O=C(c1ccc(Cl)s1)C(Cn1ccnc1)Cn1ccnc1`, the MIC with Nakaseomyces glabratus [1] was found to be 64 µg/mL (≈ 199 µM); against Candida albicans [2], 64 µg/mL (≈ 199 µM); against Nakaseomyces glabratus [3], 128 µg/mL (≈ 399 µM); with Candida albicans [4], 64 µg/mL (≈ 199 µM); in assay [5], 16 µg/mL (≈ 49.9 µM).
In the case of `O=C(c1ccc(Cl)cc1)C(Cn1ccnc1)Cn1ccnc1`, the MIC is 32 µg/mL (≈ 102 µM) against Nakaseomyces glabratus [1]; 16 µg/mL (≈ 50.8 µM) in the assay on Candida albicans [2]; 64 µg/mL (≈ 203 µM) against Nakaseomyces glabratus [3]; 32 µg/mL (≈ 102 µM) against Candida albicans [4]; 16 µg/mL (≈ 50.8 µM) in assay [5].
For the compound `OC(c1ccc(Br)cc1)C(Cn1ccnc1)Cn1ccnc1` (stereo not drawn), the MIC is 128 µg/mL (≈ 354 µM) against Nakaseomyces glabratus [1], 128 µg/mL (≈ 354 µM) against Candida albicans [2], more than 128 µg/mL in the assay on Candida albicans [4] and 8 µg/mL (≈ 22.1 µM) in assay [5].
As to `COc1ccc(C(O)C(Cn2ccnc2)Cn2ccnc2)cc1` (stereo not drawn), the MIC in the assay on Nakaseomyces glabratus [1] was 128 µg/mL (≈ 410 µM); against Candida albicans [2], 128 µg/mL (≈ 410 µM); against Nakaseomyces glabratus [3], more than 128 µg/mL; in the assay with Candida albicans [4], more than 128 µg/mL; in assay [5], 64 µg/mL (≈ 205 µM).
For `O=C(c1ccccc1)C(Cn1ccnc1)Cn1ccnc1`, the MIC in the assay on Nakaseomyces glabratus [1] stood at 128 µg/mL (≈ 457 µM); with Candida albicans [2], 64 µg/mL (≈ 228 µM); with Nakaseomyces glabratus [3], 128 µg/mL (≈ 457 µM); in the assay on Candida albicans [4] it was 64 µg/mL (≈ 228 µM); in assay [5] it was 16 µg/mL (≈ 57.1 µM).
As to `COc1ccc(C(=O)C(Cn2ccnc2)Cn2ccnc2)cc1`, the MIC against Nakaseomyces glabratus [1] turned out to be 128 µg/mL (≈ 412 µM); against Candida albicans [2], 64 µg/mL (≈ 206 µM); with Nakaseomyces glabratus [3], 128 µg/mL (≈ 412 µM); with Candida albicans [4] it was 128 µg/mL (≈ 412 µM); in assay [5], 16 µg/mL (≈ 51.6 µM).
For `C[C@@H]1[C@H](O)[C@@H](C)/C=C/C=C/C=C/C=C/C=C/C=C/C=C/[C@H](O[C@@H]2O[C@H](C)[C@@H](O)[C@H](N)[C@@H]2O)C[C@@H]2O[C@](O)(C[C@@H](O)C[C@@H](O)[C@H](O)CC[C@@H](O)C[C@@H](O)CC(=O)O[C@H]1C)C[C@H](O)[C@H]2C(=O)O` [AMPHOTERICIN B], the MIC in the assay with Nakaseomyces glabratus [1] turned out to be 0.5 µg/mL (≈ 0.541 µM); with Candida albicans [2], 1 µg/mL (≈ 1.08 µM); in the assay with Nakaseomyces glabratus [3], 2 µg/mL (≈ 2.16 µM); against Candida albicans [4], 2 µg/mL (≈ 2.16 µM).
`Clc1ccc(COC(Cn2ccnc2)c2ccc(Cl)cc2Cl)c(Cl)c1` (stereo not drawn) [MICONAZOLE]: the MIC against Nakaseomyces glabratus [1] stood at 1.25 µg/mL (≈ 3 µM); in the assay with Candida albicans [2] it was 2.5 µg/mL (≈ 6.01 µM); against Nakaseomyces glabratus [3], 2.5 µg/mL (≈ 6.01 µM); against Candida albicans [4], 5 µg/mL (≈ 12 µM).
Compound `CO[C@H]1/C=C/O[C@@]2(C)Oc3c(C)c(O)c4c(O)c(c(/C=N/N5CCN(C)CC5)c(O)c4c3C2=O)NC(=O)/C(C)=C\C=C\[C@H](C)[C@H](O)[C@@H](C)[C@@H](O)[C@@H](C)[C@H](OC(C)=O)[C@@H]1C` [RIFAMPIN] registered an MIC in assay [6] of 1 mg.
